Reference: ChEMBL document CHEMBL1629690, “Development of hexadecyloxypropyl tenofovir (CMX157) for treatment of infection caused by wild-type and nucleoside/nucleotide-resistant HIV” (Antimicrob Agents Chemother, 2010)
pEC50: −log10 of the molar value.

Columns and labels:
[1] = system: Human immunodeficiency virus 1; assay: Antiviral activity against HIV1 isolate JR-CSF infected in human MDM […] by MTS assay; assay type: functional; settings: Human immunodeficiency virus 1, JRCSF ISOLATE
[2] = system: Human immunodeficiency virus 1; assay: Antiviral activity against HIV1 subtype B isolate Ba-L infected in human MDM […] by MTS assay; assay type: functional, organism-based; settings: Human immunodeficiency virus 1, isolate Ba-L
[3] = system: Human immunodeficiency virus 1; assay: Antiviral activity against HIV1 isolate JR-CSF infected in human PBMC after 48 to 72 hrs by MTS assay; assay type: functional; settings: Human immunodeficiency virus 1, JRCSF ISOLATE
Procedure, shortened: (§1)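 This is the PHA/IL-2 PBMC assay run with JR-CSF preincubated with 8 × 10^6 pooled cells for 1 h at 37°C. Cells were then spinoculated at 200 × g for 1 h and held 2 h more. Infected cells (2.5 × 10^4) were added, without virus washout, to wells holding uninfected PBMCs and compound. Medium had 15% FBS, plus 0, 10, 15, 20 or 30% human serum.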

PBMC [4] = assay: Cellular uptake in PHA/IL-2-stimulated human PBMC at 0.01 uM assessed as TFV-diphosphate after 24 hrs by MS/MS analysis; assay type: ADME, cell-based
Procedure, shortened: (§2)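 PHA/IL-2-stimulated PBMCs at 2 × 10^6 cells/ml (5 × 10^7 per flask) were exposed for 24 h at 37°C. Cells were washed three times in cold 0.9% NaCl and counted by trypan blue. Aliquots of 1 × 10^7 cells were pelleted. TFV, TFV-MP and TFV-PP were separated by ion-pairing reverse-phase gradient LC and detected by positive electrospray. Results are given as pmol/10^6 cells.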

PBMC [5] = assay: Cellular uptake in human PBMC at 0.01 uM assessed as TFV-monophosphate after 24 hrs by MS/MS analysis; assay type: ADME, cell-based; settings: BLD = below limit of detection
Procedure, shortened: (§3)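 Human PBMCs, unstimulated or PHA/IL-2-stimulated, at 2 × 10^6 cells/ml in RPMI 1640 with 15% FBS, exposed 24 h at 37°C to final 0.01, 0.1, 1.0 or 10 μM of the prodrug, or 1.0 or 10 μM tenofovir. After cold saline washes the cells were counted and 1 × 10^7-cell pellets made. TFV, TFV-MP and TFV-PP were measured by ion-pairing LC with positive-ion electrospray MS as pmol/10^6 cells.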

PBMC [6] = assay: Cellular uptake in human PBMC at 0.01 uM assessed as TFV-diphosphate after 24 hrs by MS/MS analysis; assay type: ADME, cell-based; procedure, shortened: as §3
PBMC [7] = assay: Cellular uptake in PHA/IL-2-stimulated human PBMC at 0.1 uM assessed as TFV-diphosphate after 24 hrs by MS/MS analysis; assay type: ADME, cell-based; procedure, shortened: as §2
PBMC [8] = assay: Cellular uptake in PHA/IL-2-stimulated human PBMC at 1 uM assessed as TFV level after 24 hrs by MS/MS analysis; assay type: ADME, cell-based
Procedure, shortened: (§4)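 PHA-stimulated (4 μg/ml PHA, 48 to 72 h; 20 U/ml rhIL-2) human PBMCs at 2 × 10^6 cells/ml in RPMI 1640 with 15% FBS, given tenofovir or prodrug (final 0.01 to 10 μM) for 24 h at 37°C. Cells washed three times in cold 0.9% NaCl, counted, and 1 × 10^7 cell aliquots pelleted. TFV, TFV-MP and TFV-PP were separated by ion-pairing reverse-phase LC and detected by positive-ion electrospray MS. Output is pmol per 10^6 cells.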

[9] = system: Human immunodeficiency virus 1; assay: Antiviral activity against HIV1 subtype B isolate 92TH014 infected in human MDM […] by MTS assay; assay type: functional, organism-based; settings: Human immunodeficiency virus 1, isolate 92TH014
[10] = system: Human immunodeficiency virus 1; assay: Antiviral activity against HIV1 isolate JR-CSF infected in human PBMC after 48 to 72 hrs by MTS assay in presence of 15% human serum; assay type: functional; settings: Human immunodeficiency virus 1, JRCSF ISOLATE; procedure, shortened: as §1
[11] = system: Human immunodeficiency virus 1; assay: Antiviral activity against HIV1 subtype C isolate 91IN101 infected in human PBMC after 48 to 72 hrs by MTS assay; assay type: functional, organism-based; settings: Human immunodeficiency virus 1, isolate 93IN101; in the assay text read “93IN101” for “91IN101”
Procedure, shortened: (§5)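 Fresh donor PBMCs, HIV- and HBV-seronegative, were stimulated with 4 μg/ml PHA for 48 to 72 h and kept on 20 U/ml rhIL-2. Cells pooled from at least two donors were seeded at 5 × 10^4 per well and infected at MOI ~0.1. Nine compound concentrations were run in triplicate wells for 7 days.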

PBMC [12] = assay: Cellular uptake in human PBMC at 1 uM assessed as TFV level after 24 hrs by MS/MS analysis; assay type: ADME, cell-based; procedure, shortened: as §3
[13] = system: Human immunodeficiency virus 1; assay: Antiviral activity against HIV1 isolate JR-CSF infected in human PBMC after 48 to 72 hrs by MTS assay in presence of 100% human serum; assay type: functional; settings: Human immunodeficiency virus 1, JRCSF ISOLATE
Procedure, shortened: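 The value is an estimate for 100% human serum, extrapolated from JR-CSF EC50s measured in PHA/IL-2 PBMCs. Those assays used a virus preincubation/spinoculation step and contained 0 to 30% human serum on top of 15% FBS.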

PBMC [14] = assay: Cellular uptake in human PBMC at 0.1 uM assessed as TFV-monophosphate after 24 hrs by MS/MS analysis; assay type: ADME, cell-based; settings: BLD = below limit of detection; procedure, shortened: as §3
[15] = system: Human immunodeficiency virus 1; assay: Antiviral activity against HIV1 subtype B isolate 92BR014 infected in human PBMC after 48 to 72 hrs by MTS assay; assay type: functional, organism-based; settings: Human immunodeficiency virus 1, isolate 92BR014; procedure, shortened: as §5
[16] = system: Human immunodeficiency virus 1; assay: Antiviral activity against HIV1 isolate JR-CSF infected in human PBMC after 48 to 72 hrs by MTS assay in presence of 10% human serum; assay type: functional; settings: Human immunodeficiency virus 1, JRCSF ISOLATE; procedure, shortened: as §1
[17] = system: Human immunodeficiency virus 1; assay: Antiviral activity against HIV1 group O isolate BCF01 infected in human PBMC after 48 to 72 hrs by MTS assay; assay type: functional, organism-based; settings: Human immunodeficiency virus 1, isolate BCF01; procedure, shortened: as §5
[18] = system: Human immunodeficiency virus 1; assay: Antiviral activity against HIV1 group O isolate BCF03 infected in human PBMC after 48 to 72 hrs by MTS assay; assay type: functional, organism-based; settings: Human immunodeficiency virus 1, isolate BCF03; procedure, shortened: as §5
[19] = system: Human immunodeficiency virus 1; assay: Antiviral activity against HIV1 isolate JR-CSF infected in human PBMC after 48 to 72 hrs by MTS assay in presence of 30% human serum; assay type: functional; settings: Human immunodeficiency virus 1, JRCSF ISOLATE; procedure, shortened: as §1
PBMC [20] = assay: Cellular uptake in PHA/IL-2-stimulated human PBMC at 10 uM assessed as TFV level after 24 hrs by MS/MS analysis; assay type: ADME, cell-based; procedure, shortened: as §4
[21] = system: Human immunodeficiency virus 1; assay: Antiviral activity against HIV1 subtype B isolate 96USHIPS7 infected in human PBMC after 48 to 72 hrs by MTS assay; assay type: functional, organism-based; settings: Human immunodeficiency virus 1, isolate 96USHIPS7; procedure, shortened: as §5
PBMC [22] = assay: Cellular uptake in PHA/IL-2-stimulated human PBMC at 10 uM after 24 hrs by MS/MS analysis; assay type: ADME, cell-based; procedure, shortened: as §4
PBMC [23] = assay: Cellular uptake in PHA/IL-2-stimulated human PBMC at 1 uM after 24 hrs by MS/MS analysis; assay type: ADME, cell-based; settings: BLD = below limit of detection; procedure, shortened: as §4
PBMC [24] = assay: Cellular uptake in human PBMC at 10 uM after 24 hrs by MS/MS analysis; assay type: ADME, cell-based; procedure, shortened: as §3
PBMC [25] = assay: Cellular uptake in human PBMC at 1 uM after 24 hrs by MS/MS analysis; assay type: ADME, cell-based; procedure, shortened: as §3

For `CCCCCCCCCCCCCCCCOCCCOP(=O)(O)CO[C@H](C)Cn1cnc2c(N)ncnc21` [TENOFOVIR EXALIDEX], the pEC50 [1] was 8.51, the pEC50 [2] was 8.51 and the pEC50 [3] was 8.82. For the same compound, the Drug uptake (PBMC [4]) was 0.07 pmol/10^6 cells, the Drug uptake (PBMC [5]) was “BLD” and the Drug uptake (PBMC [6]) was 0.07 pmol/10^6 cells. The Drug uptake (PBMC [7]) was 0.25 pmol/10^6 cells, the Drug uptake (PBMC [8]) was 0.56 pmol/10^6 cells and the pEC50 [9] was 8.51. For the same compound, the pEC50 [10] was 8.19, the pEC50 [11] was 8.55 and the Drug uptake (PBMC [12]) was 0.07 pmol/10^6 cells. For the same compound, the pEC50 [13] was 7.28, the Drug uptake (PBMC [14]) was “BLD” and the pEC50 [15] was 8.82. It also gave a pEC50 [16] of 8.34, a pEC50 [17] of 8.30 and a pEC50 [18] of 8.30. It also gave a pEC50 [19] of 7.80, a Drug uptake (PBMC [20]) of 1.9 pmol/10^6 cells and a pEC50 [21] of 8.82.

In the case of `C[C@H](Cn1cnc2c(N)ncnc21)OCP(=O)(O)O` [TENOFOVIR ANHYDROUS], the Drug uptake (PBMC [22]) was 0.09 pmol/10^6 cells, the Drug uptake (PBMC [23]) was “BLD” and the Drug uptake (PBMC [24]) was 0.11 pmol/10^6 cells. For the same compound, the Drug uptake (PBMC [25]) was “Not Active”.
